Measurements from ChEMBL document CHEMBL3785059, “LC-MS-Guided Isolation of Penicilfuranone A: A New Antifibrotic Furancarboxylic Acid from the Plant Endophytic Fungus Penicillium sp. sh18” (J Nat Prod, 2016).
Active and inactive are the calls of the source.

What was measured:
[1] = system: LX2; experiment: Inhibition of TGF-beta-induced CTGF expression in human LX2 cells after 48 hrs by Western blot analysis; assay type: functional, cell-based
[2] = system: HSC-T6; experiment: Inhibition of TGF-beta-induced vimentin expression in rat HSC-T6 cells at 1 to 4 uM after 48 hrs by Western blot analysis; assay type: functional, cell-based
Method in brief: (§1)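 Cells at 70% confluence serum-starved 24 h (passages 18–25). Preincubated 2 h with compound (1, 2 or 4 μM), DMSO vehicle or 10 μM SB431542, then 10 ng/mL human recombinant TGF-β1 added without wash for 48 h. Whole-cell lysates (30 μg protein) run on SDS-PAGE and immunoblotted with β-actin as loading control.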

[3] = Cytotoxicity against human L02 cells at up to 4 uM after 48 hrs by MTT assay; assay type: cell-based; conditions: l02, 48 h
Method in brief: (§2)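 MTT (5 mg/mL stock) added for 4 h at 37 °C. Formazan dissolved in DMSO, OD read at 570 nm. Viability given as % of control; mean ± SEM of three independent experiments.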

[4] = system: LX2; experiment: Inhibition of TGF-beta-induced alpha-SMA expression in human LX2 cells at 1 to 4 uM after 48 hrs by Western blot analysis; assay type: functional, cell-based; method in brief: as §1
[5] = system: LX2; experiment: Inhibition of TGF-beta-induced vimentin expression in human LX2 cells at 1 to 4 uM after 48 hrs by Western blot analysis; assay type: functional, cell-based; method in brief: as §1
[6] = Cytotoxicity against human LX2 cells at up to 4 uM after 48 hrs by MTT assay; assay type: cell-based; conditions: lx2, 48 h; method in brief: as §2
[7] = system: HSC-T6; experiment: Inhibition of TGF-beta1-induced decrease of Smad7 expression in rat HSC-T6 cells after 1 hr by Western blot analysis; assay type: functional, cell-based
Method in brief: (§3)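 Serum-starved cells (24 h, no FBS) preincubated 2 h with compound at 1, 2 or 4 μM, DMSO or 10 μM SB431542. Then exposed to TGF-β1 at 10 ng/mL final for 1 h. Lysates (30 μg) immunoblotted for phospho-Smad2/3 and Smad7; membranes reprobed for total Smad2/3 and β-actin for loading.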

[8] = target: T1, Mothers against decapentaplegic homolog 2/homolog 3 (Rattus norvegicus) (UniProt O70436+P84025); experiment: Inhibition of TGF-beta1-induced Smad2/3 phosphorylation in rat HSC-T6 cells after 1 hr by Western blot analysis; assay type: cell-based; method in brief: as §3
[9] = system: HSC-T6; experiment: Inhibition of TGF-beta-induced type-1 collagen expression in rat HSC-T6 cells after 48 hrs by Western blot analysis; assay type: functional, cell-based; method in brief: as §1
[10] = system: HSC-T6; experiment: Effect on Smad2/3 expression in rat HSC-T6 cells at 1 to 4 uM after 1 hr by Western blot analysis; assay type: functional, cell-based; method in brief: as §3
[11] = system: LX2; experiment: Inhibition of TGF-beta-induced type-1 collagen expression in human LX2 cells after 48 hrs by Western blot analysis; assay type: functional, cell-based; method in brief: as §1
[12] = Cytotoxicity against rat HSC-T6 cells at up to 4 uM after 48 hrs by MTT assay; assay type: cell-based; conditions: hsc-t6, 48 h; method in brief: as §2
[13] = system: LX2; experiment: Effect on Smad2/3 expression in human LX2 cells at 1 to 4 uM after 1 hr by Western blot analysis; assay type: functional, cell-based; method in brief: as §3
[14] = system: HSC-T6; experiment: Inhibition of TGF-beta-induced alpha-SMA expression in rat HSC-T6 cells at 1 to 4 uM after 48 hrs by Western blot analysis; assay type: functional, cell-based; method in brief: as §1
[15] = system: HSC-T6; experiment: Inhibition of TGF-beta-induced CTGF expression in rat HSC-T6 cells after 48 hrs by Western blot analysis; assay type: functional, cell-based
[16] = system: LX2; experiment: Inhibition of TGF-beta1-induced decrease of Smad7 expression in human LX2 cells after 1 hr by Western blot analysis; assay type: functional, cell-based; method in brief: as §3
[17] = target: T2, Mothers against decapentaplegic homolog 2/homolog 3 (Homo sapiens) (UniProt P84022+Q15796); experiment: Inhibition of TGF-beta1-induced Smad2/3 phosphorylation in human LX-2 cells after 1 hr by Western blot analysis; assay type: cell-based; method in brief: as §3
[18] = system: LX2; experiment: Inhibition of TGF-beta1-induced decrease of Smad7 expression in human LX2 cells at 10 uM after 1 hr by Western blot analysis; assay type: functional, cell-based
Method in brief: (§4)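 HSC-T6 (rat; RPMI 1640) or LX-2 (human; DMEM) cells with 10% FBS, passages 18-25, were grown to 70% confluence and serum-starved 24 h. They were preincubated 2 h with test agent or DMSO, then exposed to TGF-β1 at a final 10 ng/mL for 1 h. Blots of 30 μg lysate were probed for phospho-Smad2/3 and Smad7, then reprobed for total Smad2/3 and β-actin.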

[19] = system: HSC-T6; experiment: Inhibition of TGF-beta-induced vimentin expression in rat HSC-T6 cells at 10 uM after 48 hrs by Western blot analysis; assay type: functional, cell-based
Method in brief: (§5)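 Rat HSC-T6 (RPMI 1640) or human LX-2 (DMEM) cells, passages 18-25, at 70% confluence were serum-deprived for 24 h. After 2 h pretreatment with agent or DMSO vehicle, TGF-β1 was added without washing at a final 10 ng/mL for 48 h. Whole-cell lysates (30 μg) were blotted for vimentin, with β-actin as the loading control.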

[20] = system: HSC-T6; experiment: Effect on Smad2/3 expression in rat HSC-T6 cells at 10 uM after 1 hr by Western blot analysis; assay type: functional, cell-based; method in brief: as §4
[21] = system: LX2; experiment: Effect on Smad2/3 expression in human LX2 cells at 10 uM after 1 hr by Western blot analysis; assay type: functional, cell-based; method in brief: as §4
[22] = target: T2, Mothers against decapentaplegic homolog 2/homolog 3 (Homo sapiens); experiment: Inhibition of TGF-beta1-induced Smad2/3 phosphorylation in human LX2 cells at 10 uM after 1 hr by Western blot analysis; assay type: cell-based; method in brief: as §4
[23] = system: HSC-T6; experiment: Inhibition of TGF-beta1-induced decrease of Smad7 expression in rat HSC-T6 cells at 10 uM after 1 hr by Western blot analysis; assay type: functional, cell-based; method in brief: as §4
[24] = system: LX2; experiment: Inhibition of TGF-beta-induced vimentin expression in human LX2 cells at 10 uM after 48 hrs by Western blot analysis; assay type: functional, cell-based; method in brief: as §5
[25] = target: T1, Mothers against decapentaplegic homolog 2/homolog 3 (Rattus norvegicus); experiment: Inhibition of TGF-beta1-induced Smad2/3 phosphorylation in rat HSC-T6 cells at 10 uM after 1 hr by Western blot analysis; assay type: cell-based; method in brief: as §4

T1 sequence (O70436 whole entry, looked up): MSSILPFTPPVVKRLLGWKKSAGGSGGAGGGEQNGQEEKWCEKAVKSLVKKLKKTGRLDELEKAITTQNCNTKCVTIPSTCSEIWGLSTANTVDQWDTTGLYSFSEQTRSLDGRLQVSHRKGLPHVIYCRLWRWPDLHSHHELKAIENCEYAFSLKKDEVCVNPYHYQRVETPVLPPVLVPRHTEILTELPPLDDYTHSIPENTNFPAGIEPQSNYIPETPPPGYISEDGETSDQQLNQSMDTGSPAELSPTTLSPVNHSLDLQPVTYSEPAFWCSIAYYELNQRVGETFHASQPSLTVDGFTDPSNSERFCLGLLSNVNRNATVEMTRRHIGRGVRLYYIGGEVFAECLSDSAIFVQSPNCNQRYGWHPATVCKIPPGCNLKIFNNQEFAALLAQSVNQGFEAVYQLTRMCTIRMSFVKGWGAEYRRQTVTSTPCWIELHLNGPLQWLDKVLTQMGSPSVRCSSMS
T1 sequence (P84025 whole entry, looked up): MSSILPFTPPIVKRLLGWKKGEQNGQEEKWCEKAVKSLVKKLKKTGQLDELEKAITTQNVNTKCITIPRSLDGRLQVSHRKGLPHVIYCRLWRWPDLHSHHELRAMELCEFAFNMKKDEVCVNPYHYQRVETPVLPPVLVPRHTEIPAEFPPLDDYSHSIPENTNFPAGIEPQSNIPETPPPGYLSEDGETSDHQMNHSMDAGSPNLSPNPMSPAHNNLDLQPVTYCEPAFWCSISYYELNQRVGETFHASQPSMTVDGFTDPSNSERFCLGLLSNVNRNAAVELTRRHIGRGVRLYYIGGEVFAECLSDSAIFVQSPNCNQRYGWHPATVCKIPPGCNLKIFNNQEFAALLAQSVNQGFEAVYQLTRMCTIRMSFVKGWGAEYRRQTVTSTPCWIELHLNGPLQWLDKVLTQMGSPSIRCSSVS
T2 sequence (P84022 whole entry, looked up): as the sequence (P84025 whole entry, looked up) above
T2 sequence (Q15796 whole entry, looked up): as the sequence (O70436 whole entry, looked up) above, with A90P, V93I, S154N counted along it

CC/C=C/C=C/[C@@]1(C)OC([C@H]2[C@@H](C)C(=O)c3cc(OC)c(O)c(O)c3[C@@]2(C)O)=C(C(=O)OC)C1=O
active: inhibition [1] Dose-dependent effect | inhibition [2] | inhibition [4] | inhibition [5] | inhibition [7] Dose-dependent effect | inhibition [8] Dose-dependent effect | inhibition [9] Dose-dependent effect | inhibition [11] Dose-dependent effect | inhibition [14] | inhibition [15] Dose-dependent effect | inhibition [16] Dose-dependent effect | inhibition [17] Dose-dependent effect
Non-toxic: Activity [3] | Activity [6] | Activity [12]
inactive: Activity [10] | Activity [13]

NC(=O)c1ccc(-c2nc(-c3ccccn3)c(-c3ccc4c(c3)OCO4)[nH]2)cc1
inactive: Activity [20] | Activity [21]
active: inhibition [18] Dose-dependent effect | inhibition [19] | inhibition [22] Dose-dependent effect | inhibition [23] Dose-dependent effect | inhibition [24] | inhibition [25] Dose-dependent effect
